Test system: MS2 coat protein
Experiment: apparent Kd, MS2 coat protein; higher = weaker binding; RNA-MaP array; FMN 200 µM where present
Summary of the method: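 Each design was made on Illumina sequencing-chip clusters by stalled E. coli RNA polymerase and titrated with SNAP-549-labelled MS2 coat protein from 0.7 or 1.5 nM, doubling to 3 µM, in the absence and then the presence of constant ligand. The buffer was 100 mM Tris-HCl pH 7.5, 80 mM KCl, 4 mM MgCl2, BSA, DTT, yeast tRNA and Tween-20. The apparent Kd is the median of filtered per-cluster fits of binding curves, with green signal normalised to red-channel RNA signal and control-cluster median Fmax.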

[1] = designed as: ON switch for flavin mononucleotide, no ligand
[2] = ligand present: flavin mononucleotide, designed as: ON switch for flavin mononucleotide
[3] = designed as: OFF switch for flavin mononucleotide, no ligand
[4] = ligand present: flavin mononucleotide, designed as: OFF switch for flavin mononucleotide

| Sequence | apparent Kd [1] [nM] | apparent Kd [2] [nM] | apparent Kd [3] [nM] | apparent Kd [4] [nM] |
| --- | --- | --- | --- | --- |
| UUGGCGACGUAGAAGGGUGACAUGAGGAUCACCCAUGUGCCGAUAUGUCUCGAGAUAUGUCGGCCACAGGAUAUACGUGCCAUC | 61.7 | 38.5 | – | – |
| CGAAUACGCGUGAGGAUAUCGUUCGAAUAUUGCGAUGAGAAGGCACAUGAGGAUCACCCAUGUAGGUAUCCUGG | – | – | 73.2 | 120 |
| UCGUUUUUUGAGGAUAUGCGACGUUCCUUCGUCGUAGAAGGCGAUACAUGAGGAUCACCCAUGUUUAUGGGCAU | – | – | 108 | 138 |
| AGAUGGCGAGGAUAUACAUGAGGAUCACCCAUGUGAAGAAGAAUAGUGAGGAAGAAAAGUAGAAGGCGCUGUCA | – | – | 53.6 | 180 |
| AAGUGUGGAUGAGGAUAUCAGCUGUAACUGACGUCGACAUGAGGAUCACCCAUGUUGCUAAAGGGUGAGAAGGCAUUUGCGCAA | 481 | 53.8 | – | – |
| CGUAGGAUCCAGAAGGCAUGAACAUGAGGAUCACCCAUGUGAAAACACAUGAGGAUAUGGAUCCUACGAAAAGUGCGAAAGCAC | 5.4 | 4.66 | – | – |
| UUAACAUGAGGAUCACCCAUGUCGUGCUAGAUGAGUUCUGGUGAGGAUAUACAUGGUAAAGAACUGUAGAAGGCACUGGGUACA | 309 | 336 | – | – |
| AGUAACAGAGGAUAUACUAUUUUAUGUGUUUGUUAUUUUAAACAUGAGGAUCACCCAUGUAGAAGGCUGAAUGA | – | – | 28.4 | 29.1 |
| UUAUUAUAUGUAGGAUAUGCAUAUUAUUAUUAUGCAGAAGGACAUGAGGAUCACCCAUGUAUAUUAUUAUUAUAUAUUAUAUGU | – | – | 41.2 | 86.1 |
| AAGAUACAUGAGGAUCACCCAUGUCGAGAGAGACGAGGAUAUCUGAAUCGAUUAGAUUACGGAGAAGGCGUGAAAA | 31.5 | 25.6 | – | – |
| AGGAAGUCAGGAUAUGCUGCUCGUCACUUGCGUGAUGAGUAGCAGAAGGGACAUGAGGAUCACCCAUGUAAAGA | – | – | 51.1 | 65.1 |
| UGAUCGAAAGAUCAUAGAUUCUGGCAGGAUAUGCAGUAGUUUUAAUUUACAUGAGGAUCACCCAUGUAGAAGGGCUAGAGUCUA | – | – | 6.33 | 7.4 |
| UCUAGGGACGCAGGAUAUGGAGUGAGUGUCUAUCACAUGAGGAUCACCCAUGUUUGGGUCUCACGCUAGAAGGGCGAAUGUGGG | 357 | 63.5 | – | – |
| ACGCAGCUGGGUAAGGAUAUCGGUGGUAAAACAUGAGGAUCACCCAUGUCCGAAGCUCGGACCUCCGAGAAGGUGCCCGGCUGCG | 8.17 | 8.14 | – | – |
| GGAAAUCAUGUAGGAUAUGCAUGGCGAAGCUACGCAGAAGGACAUGAGGAUCACCCAUGUUAUAGCUACCCAGUUCGGUGGCAA | – | – | 133 | 180 |
| UGAACUAUGUAGAAGGCCCAUAUCUAUAUUUAGGGAGGAUAUACAUGAGGAUCACCCAUGUAUAGAGCGGGUGGACCCGUCACU | – | – | 39 | 72.1 |
| GUGUACGUAGGAUAUGCUGGAAUCUAGCGAAGCUAGGUUCCACAUGAGGAUCACCCAUGUAGAAGGGCGUACAC | – | – | 182 | 47.1 |
| GUAAAGUGAGGAUAUGGUAAAGUAAGUAUGUAGUAAGUAAUCCAGAAGGCACAUGAGGAUCACCCAUGUAAAUG | – | – | 30 | 32.3 |
| AGGCGGGUAGGAUAUGCGUACUUACGGGAAAGCUGAAUGGUACAUGAGGAUCACCCAUGUAGAAGGGCUCUGAA | – | – | 18.3 | 27 |
| CUAUUUUGUGCCUCAUUUACAUGAGGAUCACCCAUGUUAACUUAGGAUAUAUUUAUAUUGUUAGAGUAGAAGGAAGUACAAUUU | – | – | 83.5 | 55.9 |
| GCCUCAUAGUAGAAGGGACUUAGGCAGUUAAGCAUCAUCUCCAUUUCACAUGAGGAUCACCCAUGUCAGGAUAUACUAAGAGGC | – | – | 9.39 | 24.5 |
| GUCGGAAACGACAAAAGUAGCAUAGGAGAAGGCAUGUCAUAAGACAUGAGGAUCACCCAUGUCCGUGAGGAUAUCCUAUGCUAC | 8.14 | 6.15 | – | – |
| AUGGAUAUCACAGGAUAUGCCAUGGAUACCAUGGCAGAAGGGUGAUCCAUCCUAUGUAAAUACAUGAGGAUCACCCAUGUGUCC | 16.1 | 13.7 | – | – |
| ACGUCUUAGUAGAAGGGACAUCGGCUGGUAAGCAUCAUCUCCUUCUCACAUGAGGAUCACCCAUGUCAGGAUAUACUAAGAGUC | – | – | 12.3 | 38.2 |

| Sequence | apparent Kd [1] [nM] | apparent Kd [2] [nM] | apparent Kd [3] [nM] | apparent Kd [4] [nM] |
| --- | --- | --- | --- | --- |
| AAGGAUAGAGGAUAUACAUAGAUACAGAUUCAUGUAGAACUACAUGAGGAUCACCCAUGUAGAAGGCUAUCCUA | – | – | 32.9 | 239 |
| GCCAUCACGUGAGGAUAUGCUCCCGUUUCGGGAGCAGAAGGCAUGUCAUAAGACAUGAGGAUCACCCAUGUAGUUAAGAUGGCA | 317 | 12 | – | – |
| CAGUACUGAGGAUAUACAUGAGGAUCACCCAUGUGAAUAGCAUAGGAAACUAUGCUAUGUAGAAGGCAGUACUG | – | – | 14.1 | 22.6 |
| UAUGAGCGAGGAUAUGCUUGGGACUGUCGGAAUGUGGCGGGACAUGAGGAUCACCCAUGUAGAAGGCGCGAGCG | – | – | 95.1 | 212 |
| GGGCUGUCAGGAUAUGGGUUUGGGCCCGAAAGGGCCCGGGCCCAGAAGGGACAUGAGGAUCACCCAUGUGGCCC | – | – | 32.1 | 33.8 |
| UUGGACGUCGUAGGAUAUGUAGGAUAUUCCUACAUGAGGAUCACCCAUGUUGACCUGGAAGAAGGACAGAAGGACGAUGUCCAU | 64.2 | 4.64 | – | – |
| GUCGGAAACGACAAUGAUAGGACUGAGGAUAUACAUAAGUUAGUCCAUACAUGAGGAUCACCCAUGUAGAAGGCAGUCCUAUCU | – | – | 7.78 | 33.4 |
| AAAAUCUAUUGAGGAUAUUCAAACACUACAUACGGAGAAGGCAAACAAUCAUGAGGACAUGAGGAUCACCCAUGUUGUGACCAU | 25.5 | 19.4 | – | – |
| CCCGGCGAGUCGCUACGCCGAGAGCAGGAUAUUCCGCCGUGAUCUACAUGAGGAUCACCCAUGUGGAAGAAGGGCUACACAAAA | – | – | 15.1 | 158 |
| CGUAUGUCAGGAUAUGCGUAAACCGGUCAGGGCGAGCGGCAGCAGAAGGGACAUGAGGAUCACCCAUGUUCGGG | – | – | 46.7 | 46.6 |
| AGAAAUUAGUGAGGAUAUGCAUAAUAUUUAGCUGCAGAAGGCACGGACCACAAGACAUGAGGAUCACCCAUGUGGUAUAUAGAU | – | – | 24.9 | 30.9 |
| CUGAUGUCAGGAUAUCAGAAAAGGUGCAAGGACGCACCAAAUGAGAAGGGACAUGAGGAUCACCCAUGUAAAAC | – | – | 25 | 122 |
| CAUUAAUUCAUUAUAGUAAUUAUACAGGAUAUGUUACAUGAGGAUCACCCAUGUAUUCAUGGUAAACAGAAGGGUAAUACUAGA | – | – | 12.3 | 22.4 |
| CUUUAGUGAGGAUAUGUGGCUUCGAUCGUGAGAUCGAGGCUACAGAAGGCACAUGAGGAUCACCCAUGUACCUU | – | – | 14.3 | 17 |
| ACAUGAGGAUCACCCAUGUUCACAUAGGAUAUUGAUUUUAUUGGUUUUAGAAUAGUAAUUAAACUCAAGAAGGAUGCCAGUUGU | 10.7 | 8.78 | – | – |
| GUACUGUAGUGAGGAUAUACGAGUACGAUAGUACGGCGAUCCAUUUAUACAUGAGGAUCACCCAUGUAGAAGGCACUUCAGUAC | – | – | 6.09 | 61.6 |
| ACAUGAGGAUCACCCAUGUAUUACAUGGUUAAGUUUAUUAACAGAAGGCGAAAAUACCACUUUUUCGAGGAUAUGUUUUCUAUA | – | – | 47.4 | 61.6 |
| GAAUUCGCAUGAGGAUAUGCACUCAUUUCAUGUGCAGAAGGUAUUUCAUUAGACAUGAGGAUCACCCAUGUAUUGGUCAUUAAC | 19.3 | 14.7 | – | – |
| AAAAAGCGAGGAUAUACAUGAGGAUCACCCAUGUGAAAGUCGAAAAAAAAGACAAAAAGUAGAAGGCGCAAAAA | – | – | 23.2 | 26.7 |
| GGAGCACGCACAGGAUAUCCGGCGGCGCUCGUCGGAGAAGGGUGACAUGAGGAUCACCCAUGUACGUGCAACUUAGUUUAAGAG | 37.1 | 29.6 | – | – |
| GGCUGGUGACAGCAUCCAUCAAAACAUGAGGAUCACCCAUGUAGAAGGCUGUACGGUUACCGUACAGAGGAUAUACAAUGAUGG | – | – | 6.96 | 9.46 |
| GCACUCAAGUUAGGAUAUGGAUCGGAAAACGAUCCAGAAGGAAUAUGGGAACAUGAGGAUCACCCAUGUUCCAGAAACGAGUGC | 62.5 | 30.4 | – | – |
| UACGUACAGAAGAACUCCGGGUCCAGAAGGGACAUGAGGAUCACCCAUGUACCGUUGAUUGCUUGUCAGGAUAUGGACCCGGCC | – | – | 6.67 | 28 |
| UGUCGGAGCAGAGGAUAUUACAUGAGGAUCACCCAUGUAUGAACCAAUAGCUGGAAACAGCAACGUAAGAAGGCUGCUCCGACA | – | – | 6.75 | 47.2 |
